Assay results taken from ChEMBL document CHEMBL1955854, “New retinoid derivatives as back-ups of Adarotene” (Bioorg Med Chem, 2012).

Experiments:
[1] = Chemical stability in aqueous buffer containing 5% DMSO and 5% tween 80 at pH 1.2 assessed as compound recovery in anoxic conditions after 3 hrs by UPLC analysis; assay type: physicochemical; settings: read-out: Stability
Summary of the method: (§1)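 Stability at 37 °C in aqueous buffer with 5% DMSO and 5% Tween 80 at pH 1.2, 6.8 or 7.4; percent recovery by HPLC/UPLC on BEH C18 column, water+0.1% TFA/acetonitrile gradient from 40% to 95% acetonitrile over 8 min, room temperature.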

NCI-H460 [2] = assay: Antiproliferative activity against human NCI-H460 cells incubated for 24 hrs drug exposure measured after 48 hrs of recovery by sulforhodamine B assay; assay type: functional, cell-based
[3] = Chemical stability in aqueous buffer containing 5% DMSO and 5% tween 80 at pH 7.4 assessed as compound recovery in anoxic conditions after 24 hrs by UPLC analysis; assay type: physicochemical; settings: read-out: Stability; summary of the method: as §1
[4] = Solubility in water; assay type: physicochemical; settings: buffer
A-431 [5] = assay: Antiproliferative activity against human A431 cells incubated for 24 hrs drug exposure measured after 48 hrs of recovery by sulforhodamine B assay; assay type: functional, cell-based
[6] = Chemical stability in aqueous buffer containing 5% DMSO and 5% tween 80 at pH 1.2 assessed as compound recovery in anoxic conditions after 12 hrs by UPLC analysis; assay type: physicochemical; settings: pH 1.2, 12 h; summary of the method: as §1
[7] = Chemical stability in aqueous buffer containing 5% DMSO and 5% tween 80 at pH 6.8 assessed as compound recovery in anoxic conditions after 24 hrs by UPLC analysis; assay type: physicochemical; settings: read-out: Stability; summary of the method: as §1
[8] = Toxicity in iv dosed nude CD1 mouse xenografted with human A431 cells assessed as mortality administered qd 3 times per week for 2 weeks; assay type: organism-based, A-431; settings: in vivo
A-431 [9] = assay: Antitumor activity against human A431 cells xenografted in nude CD1 mouse assessed as tumor volume inhibition at 37 mg/kg, iv administered qd 3 times per week for 2 weeks relative to control; assay type: functional; settings: A-431, 336 h, read-out: TGI
Summary of the method: (§2)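 CD1 nude mice given s.c. right-flank NCI-H460 (3 × 10⁶) or A431 (5 × 10⁶) cells from culture on day 0; eight mice per group. Dosing began day 3 at ~50 mm³ tumors; vehicle 10% DMSO, 9% HPBCD, 14.4% PEG1000 in water. Diameters taken biweekly by caliper; mice weighed daily, maximum BWL% reported; Mann–Whitney versus vehicle.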

Mus musculus [10] = assay: Toxicity in nude CD1 mouse xenografted with human A431 cells assessed as body weight loss at 37 mg/kg, iv administered qd 3 times per week for 2 weeks; assay type: organism-based, A-431; design: dose 37 mg/kg, route intravenous; settings: in vivo, 336 h; summary of the method: as §2
Mus musculus [11] = assay: Toxicity in nude CD1 mouse xenografted with human A431 cells assessed as body weight loss at 10 mg/kg, iv administered qd 3 times per week for 2 weeks; assay type: organism-based, A-431; design: dose 10 mg/kg, route intravenous; settings: in vivo, 336 h; summary of the method: as §2
Mus musculus [12] = assay: Toxicity in nude CD1 mouse xenografted with human NCI-H460 NSCLC cells assessed as body weight loss at 18 mg/kg, iv administered qd 3 times per week for 2 weeks; assay type: organism-based; design: dose 18 mg/kg, route intravenous; settings: in vivo, 336 h; summary of the method: as §2
NCI-H460 [13] = assay: Antitumor activity against human NCI-H460 cells xenografted in nude CD1 mouse assessed as tumor volume inhibition at 18 mg/kg, iv administered qd 3 times per week for 2 weeks relative to control; assay type: functional; settings: NCI-H460, 336 h, read-out: TGI; summary of the method: as §2
A-431 [14] = assay: Antitumor activity against human A431 cells xenografted in nude CD1 mouse assessed as tumor volume inhibition at 10 mg/kg, iv administered qd 3 times per week for 2 weeks relative to control; assay type: functional; settings: A-431, 336 h, read-out: TGI; summary of the method: as §2
[15] = Chemical stability in aqueous buffer containing 5% DMSO and 5% tween 80 at pH 6.8 assessed as compound recovery in anoxic conditions after 6 hrs by UPLC analysis; assay type: physicochemical; settings: read-out: Stability; summary of the method: as §1
[16] = Chemical stability in aqueous buffer containing 5% DMSO and 5% tween 80 at pH 7.4 assessed as compound recovery in anoxic conditions after 6 hrs by UPLC analysis; assay type: physicochemical; settings: read-out: Stability; summary of the method: as §1
Plasma [17] = assay: Prodrug conversion in mouse plasma assessed as drug concentration at 0.5 hrs in presence of esterase inhibitor PMSF; assay type: ADME, cell-free
Summary of the method: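 Prodrug incubated with murine plasma pretreated with the esterase inhibitor PMSF, run alongside untreated plasma; release of parent followed over time.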

Plasma [18] = assay: Prodrug conversion in mouse plasma assessed as drug concentration at 6 hrs in presence of esterase inhibitor PMSF; assay type: ADME, cell-free
Summary of the method: (§3)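 Prodrugs already shown stable at pH 1.2, 6.8 and 7.4 were incubated in murine plasma and sampled over time up to 6 h. A parallel incubation used murine plasma pretreated with the esterase inhibitor PMSF (phenylmethyl sulfonyl fluoride).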

Plasma [19] = assay: Prodrug conversion in mouse plasma assessed as drug concentration at 0.5 hrs; assay type: ADME, cell-free; summary of the method: as §3
Plasma [20] = assay: Prodrug conversion in mouse plasma assessed as drug concentration at 1 hr; assay type: ADME, cell-free; summary of the method: as §3
Plasma [21] = assay: Prodrug conversion in mouse plasma assessed as drug concentration at 6 hrs; assay type: ADME, cell-free; summary of the method: as §3
Plasma [22] = assay: Prodrug conversion in mouse plasma assessed as drug concentration at 3 hrs; assay type: ADME, cell-free; summary of the method: as §3
Mus musculus [23] = assay: Toxicity in nude CD1 mouse xenografted with human A431 cells assessed as body weight loss at 35 mg/kg, ip administered qd 3 times per week for 2 weeks; assay type: organism-based, A-431; design: dose 35 mg/kg, route intraperitoneal; settings: in vivo, 336 h
Summary of the method: (§4)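 CD1 nude mice bore s.c. A431 xenografts (5 × 10⁶ cells, right flank, 8 mice per group). Dosing started on day 3 on a qdx3/wx2w schedule, in vehicle of 10% DMSO, 9% HPBCD and 14.4% PEG1000 in water. Mice were weighed daily, and BWL% = 100 − (mean body weight day x / mean body weight day 1 × 100), with day 1 the first treatment day. The maximum BWL is reported.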

A-431 [24] = assay: Antitumor activity against human A431 cells xenografted in nude CD1 mouse assessed as tumor volume inhibition at 35 mg/kg, ip administered qd 3 times per week for 2 weeks relative to control; assay type: functional; settings: A-431, ip, 336 h, route intraperitoneal, read-out: TGI
Summary of the method: (§5)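 A431 epidermoid carcinoma cells (5 × 10⁶) from in vitro culture were injected s.c. into the right flank of CD1 nude mice on day 0, with 8 mice per group. Dosing began on day 3, at tumors of about 50 mm³, on a qdx3/wx2w schedule. Vehicle was 10% DMSO, 9% HPBCD and 14.4% PEG1000 in water. Tumor diameters were measured twice weekly by caliper, and TVI% was taken versus the vehicle group (Mann–Whitney).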

Mus musculus [25] = assay: Toxicity in nude CD1 mouse xenografted with human A431 cells assessed as body weight loss at 35 mg/kg, po administered qd 3 times per week for 2 weeks; assay type: organism-based, A-431; design: dose 35 mg/kg, route oral; settings: in vivo, 336 h; summary of the method: as §4
A-431 [26] = assay: Antitumor activity against human A431 cells xenografted in nude CD1 mouse assessed as tumor volume inhibition at 35 mg/kg, po administered qd 3 times per week for 2 weeks relative to control; assay type: functional; settings: A-431, 336 h, read-out: TGI; summary of the method: as §5

Row | Compound | remaining at 3 h [1] [%] | IC50 (NCI-H460 [2]) [nM] | remaining at 24 h [3] [%] | solubility [4] | IC50 (A-431 [5]) [nM] | Stability [6] | remaining at 24 h [7] [%] | remaining at 6 h [15] [%] | remaining at 6 h [16] [%] | Drug metabolism (Plasma [17]) [%] | Drug metabolism (Plasma [18]) [%] | Drug metabolism (Plasma [19]) [%] | Drug metabolism (Plasma [20]) [%] | Drug metabolism (Plasma [21]) [%] | Drug metabolism (Plasma [22]) [%] | also measured
1 | CC(=O)Oc1ccc(-c2ccc(/C=C/C(=O)O)cc2)cc1C12CC3CC(CC(C3)C1)C2 | > 99 | 260 | > 99 | Insoluble | 530 | Stable | > 99 |  |  |  |  |  |  |  |  | 
2 | O=C(O)/C=C/c1ccc(-c2ccc(OC(=O)CCCN3CCOCC3)c(C34CC5CC(CC(C5)C3)C4)c2)cc1 | > 99 | 220 | 88 | Insoluble | 340 | Stable | 90 | 99 | 99 |  |  |  |  |  |  | MTD at 336 h [8]: 18 mg/kg; inhibition in vivo at 37 mg/kg (A-431 [9]): 59%; Activity (Mus musculus [10]): 18%; Activity (Mus musculus [11]): 0%; Activity (Mus musculus [12]): 10%; inhibition in vivo at 18 mg/kg (NCI-H460 [13]): 37%; inhibition in vivo at 10 mg/kg (A-431 [14]): 34%
3 | CN1CCN(CCCC(=O)Oc2ccc(-c3ccc(/C=C/C(=O)O)cc3)cc2C23CC4CC(CC(C4)C2)C3)CC1 | > 99 | 240 | 64 | Insoluble | 410 | Stable | 85 | 98 | 89 |  |  |  |  |  |  | 
4 | CC(C)[C@H](N)C(=O)Oc1ccc(-c2ccc(/C=C/C(=O)O)cc2)cc1C12CC3CC(CC(C3)C1)C2.Cl | > 99 | 510 | 12 | Insoluble | 410 | Stable | 39 | 92 | 62 |  |  |  |  |  |  | 
5 | O=C(O)/C=C/c1ccc(-c2ccc(OC(=O)COCCOCCOCC(=O)O)c(C34CC5CC(CC(C5)C3)C4)c2)cc1 | > 99 | 170 | > 99 | Insoluble | 330 | Stable | > 99 |  |  |  |  |  |  |  |  | 
6 | NC1(C(=O)Oc2ccc(-c3ccc(/C=C/C(=O)O)cc3)cc2C23CC4CC(CC(C4)C2)C3)CC1.O=C(O)C(F)(F)F | > 99 | 100 | 62 | Insoluble | 400 | Stable | > 99 |  | 88 | 87.31 | 97.77 | 97.02 | 96.87 | 96.31 | 96.66 | 
7 | O=C(O)/C=C/c1ccc(-c2ccc(OC(=O)C3CC3)c(C34CC5CC(CC(C5)C3)C4)c2)cc1 | > 99 | 850 | > 99 | Insoluble |  | Stable | > 99 |  |  | 43.95 | 99.76 | 100 | 100 | 100 | 100 | 
8 | CNCCNC(=O)Oc1ccc(-c2ccc(/C=C/C(=O)O)cc2)cc1C12CC3CC(CC(C3)C1)C2.Cl | > 99 | 240 | 36 | Insoluble | 320 | Stable | 69 | 92 | 76 | 1.35 | 17.55 | 96.23 | 99.8 | 99.95 | 99.94 | 
9 | Cl.NCCCCNC(=O)Oc1ccc(-c2ccc(/C=C/C(=O)O)cc2)cc1C12CC3CC(CC(C3)C1)C2 | > 99 | 2600 | > 99 | Insoluble | 3400 | Stable | > 99 |  |  |  |  |  |  |  |  | Activity (Mus musculus [23]): 6%; inhibition in vivo at 35 mg/kg (A-431 [24]): 1%; Activity (Mus musculus [25]): 3%; inhibition in vivo at 35 mg/kg (A-431 [26]): 0%
10 | CC(C)C[C@H](NC(=O)Oc1ccc(-c2ccc(/C=C/C(=O)O)cc2)cc1C12CC3CC(CC(C3)C1)C2)C(=O)NCC(=O)O | > 99 | 3500 | > 99 | Insoluble |  | Stable | > 99 |  |  |  |  |  |  |  |  | 
